Screening results: PubChem, The Scripps Research Institute Molecular Screening Center
PRMT1 inh = inhibitors of human PRMT1; Q99873; recombinant PRMT1, activity-based probe fluorescence polarization; inhibition, % at 2.79 µM; 370,000 tested, 1.3% active; AID 652257;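 active = inhibition above about 21% made by adding two undisclosed values, limit read from the data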
PAD4 FP inh = blocks human protein arginine deiminase 4 | Q9UM07 | recombinant PAD4, RCA probe fluorescence polarization | inhibition, % at 6.36 µM | 330,000 tested, 0.41% active;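 active = percent inhibition above a cutoff equal to the mean of all tested compounds plus 3 SD, cut at about 15% in these data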;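 note: 0% = PAD4 with RCA probe and DMSO and 100% = probe without PAD4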
CTSL1 counter = cathepsin L1 inhibition, PFM18AAP counter-screen. recombinant F. hepatica cathepsin L1, Z-Leu-Arg-MCA fluorescence. inhibition, % at 5.96 µM. 300,000 tested, 0.49% active;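 active = inhibition above the mean of all tested compounds plus 3 SD, set per screening campaign, cut at about 17% in these data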;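 note: 0% = plate median of test compound wells and 100% = 1 µM Z-Phe-Ala-diazomethylketone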
GSTO1 inh = counter-screen for RBBP9 inhibitors: inhibitors of human GSTO1; AID 1974; inhibition, % at 5.96 µM; recombinant GSTO1, activity-based probe fluorescence polarization; 300,000 tested, 1.1% active; P78417;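 active = inhibition above the campaign mean inhibition plus 3 SD, cut at about 35% in these data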;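 note: 0% = GSTO1-1 with DMSO and 100% = wells lacking GSTO1-1 enzyme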
Target sequence (P78417 whole entry, looked up): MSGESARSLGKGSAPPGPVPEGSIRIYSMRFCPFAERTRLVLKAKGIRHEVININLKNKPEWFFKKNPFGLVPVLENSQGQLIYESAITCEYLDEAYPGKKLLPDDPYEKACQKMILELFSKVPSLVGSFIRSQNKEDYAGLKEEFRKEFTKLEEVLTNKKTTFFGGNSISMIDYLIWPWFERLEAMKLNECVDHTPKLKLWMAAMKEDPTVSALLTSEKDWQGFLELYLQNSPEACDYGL
TDP2 absorb = blocks human TDP2 phosphodiesterase activity; AID 720702; inhibition, % at 12.8 µM; O95551; recombinant TDP2, T5PNP hydrolysis, p-nitrophenol absorbance 415 nm; 370,000 tested, 0.34% active;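 active = inhibition above the mean of all tested compounds plus 3 SD, set per campaign, cut at about 25% in these data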;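 note: 0% = DMSO with enzyme and 100% = buffer with substrate but no TDP2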
Target sequence (O95551 whole entry, looked up): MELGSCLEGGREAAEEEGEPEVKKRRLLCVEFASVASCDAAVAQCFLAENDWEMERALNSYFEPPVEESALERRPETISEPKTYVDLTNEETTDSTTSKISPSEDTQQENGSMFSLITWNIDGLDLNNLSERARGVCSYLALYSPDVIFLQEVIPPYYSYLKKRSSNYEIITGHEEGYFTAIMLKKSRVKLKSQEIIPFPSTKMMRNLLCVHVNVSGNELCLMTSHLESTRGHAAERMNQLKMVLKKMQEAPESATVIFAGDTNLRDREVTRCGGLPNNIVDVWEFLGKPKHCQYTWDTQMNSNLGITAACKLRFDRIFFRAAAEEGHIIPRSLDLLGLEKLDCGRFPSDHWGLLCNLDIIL
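test system = human TDP2 enzyme | input = TDP2 enzyme at 120 nM final | medium = 50 mM Tris-HCl pH 7.5 with Mg2+, KCl, DTT, BSA | also added = T5PNP substrate, 5 mM | times = 2 h at 37 °C | technique = epi absorbance | benchmarks = high control without enzyme, low control DMSO plus TDP2 | replication = each compound tested once, singlicate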
PRMT1 inh conf = confirmation of human PRMT1 inhibitors. shares compounds with PRMT1 inh. recombinant His-PRMT1, activity-based probe fluorescence polarization. inhibition, % at 2.79 µM. 3,300 tested, 42% active. AID 687036;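 active = mean inhibition across replicates above the hit cutoff derived for the earlier primary screen, cut at about 22% in these data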
* marks the source's active call; other numbers are inactive results; · = no result shown; + = active, no number. The list is not random: actives were taken first. Their share in the collection is about 2.5%.

SMILES	PRMT1 inh	PAD4 FP inh	CTSL1 counter	GSTO1 inh	TDP2 absorb	PRMT1 inh conf
Cc1cc(S(=O)(=O)c2ccc(Cl)cc2)nc(S(=O)(=O)c2ccc(Cl)cc2)c1C#N	60*	·	·	·	1	48*
CCOC(=O)/C=C/C(=O)Nc1ccc(S(=O)(=O)N2CCc3ccccc32)cc1	-1	-5	11	-18	-5	·
OCCN1CCN(C(=S)c2ccc(Cl)cc2)CC1	32*	-1	1	-5	3	40*
O=C(CCN1CCN(c2ccccc2)CC1)c1ccc(Cl)cc1	15	0	3	-6	4	·
Cc1ccc(C2NCCS2)cc1 (centres undefined)	32*	0	-4	7	-18	8
O=S(NC1CCCCC1)C12CC3CC(CC(C3)C1)C2 (centres undefined)	100*	3	-2	2	3	-2
C#CCNC(=O)C[C@@H]1C[C@@](CCC(=O)OCC)(C(=O)OCC)C2=CCCCN2C1=O	6	·	·	·	5	·
COc1ccc2[nH]c3c(c2c1)CCN[C@]31C(=O)N(Cc2cn(Cc3ccccc3)nn2)c2ccc(F)cc21	8	·	·	·	0	·
COc1ccc(N2C(=O)CC(N3CCCC4CCCCC43)C2=O)cc1 (centres undefined)	53*	6	0	11	1	3
O=S(=O)(c1ccccc1)c1nc(-c2ccco2)oc1NCc1cccnc1	32*	-2	5	-8	-4	4
CC(=O)Nc1ccc(SC[C@H](Cc2ccccc2)N2CCN(CCc3ccccc3)CCC2=O)cc1	29*	7	-2	0	2	42*
O=C(NC1CCCCN(Cc2cccc(Cl)c2)C1=O)c1ccc2ccccc2c1 (centres undefined)	-8	·	·	·	-5	·
O=C1/C(=C\c2ccc(Br)cc2)SC(=S)N1NS(=O)(=O)c1ccccc1	4	-4	-2	-1	0	·
OCCN1CCN(Cc2cc(Br)cc(Br)c2O)CC1	2	3	0	7	8	·
CC(COc1cc(F)cc(F)c1)CN1CCC(C(O)(c2ccccc2)c2ccccc2)CC1 (centres undefined)	-10	·	·	·	-5	·
COC(=O)c1ccc(C(c2c(C)[nH][nH]c2=O)c2c(C)[nH][nH]c2=O)cc1	0	-17	-1	9	-5	·
Cn1cc(P(=S)(N2CCOCC2)N2CCOCC2)cc1P(=O)(N1CCOCC1)N1CCOCC1	40*	3	-8	-7	-8	6
CC(OP(=O)(O)C(NC(=O)[C@H](Cc1ccc(O)cc1)NC(=O)OC(C)(C)C)C(C)C)C(=O)O (some centres undefined)	-7	·	·	·	16	·
Cc1c(Cl)c(C(F)F)nn1CC(=O)NC1C(=O)N2C(C(=O)O)=C(CSc3nnnn3C)CSC12 (centres undefined)	35*	·	·	·	-3	20
Cc1ccc(-c2nn(-c3cccc(F)c3)cc2CN2CCN(c3ccccn3)CC2)o1	7	-3	-1	-4	1	·
Cc1cc(C(=O)CN2C(=O)C(=O)N(C3CCCC3)C2=O)c(C)n1CCc1ccccc1	1	·	·	·	7	·
CCOC(=O)NC(=O)C(/C=N/c1sccc1C(=O)OC)=C(\C)O	45*	0	1	-5	-1	0
COc1ccc(S[C@]2(C(=O)N3CCOCC3)CC(=O)N(C(=O)/C=C/c3ccccc3)[C@@H]2c2ccc(OC)cc2)cc1	11	·	·	·	-8	·
CCOC(=O)C1=C(C)N=c2s/c(=C/c3ccc(OCC(=O)O)cc3)c(=O)n2C1c1ccc(F)cc1 (centres undefined)	37*	11	7	-7	4	11
COc1ccc([C@H]2OC(=O)C[C@H]2C(=O)N2CCN(c3ccccc3C(F)(F)F)CC2)cc1OC	0	·	·	·	-7	·
SMILES	PRMT1 inh	PAD4 FP inh	CTSL1 counter	GSTO1 inh	TDP2 absorb	PRMT1 inh conf
CCOC(=O)Cc1csc(-n2sc3ccccc3c2=O)n1	88*	-4	7	-13	-7	89*
COCCNC(=O)C1CCCN(C(=O)c2oc3ccccc3c2C)CC1 (centres undefined)	46*	·	·	·	3	3
Fc1ccc(N=c2ssnc2Cl)c(F)c1	44*	-1	-1	5	7	41*
O=C(NCSc1ccncn1)c1ccccc1	49*	1	11	23	-4	9
COC(=O)[C@]12C[C@H](CC(=O)N3CCCCC3)C(=O)N(CCC3=CCCCC3)C1=C[C@H](C1CCCC1)O[C@@H]2C	6	·	·	·	-6	·
CCCC(c1nnnn1CCOC)N(Cc1cc2cc(C)c(C)cc2[nH]c1=O)CC1CCCO1 (centres undefined)	26*	-6	5	3	-10	-3
N#Cc1c(-c2ccncc2)c2c([nH]c1=S)CCCC2	37*	-9	2	1	-9	8
O=C(NCCc1c[nH]c2ccccc12)OCc1cn(-c2cccc(C(F)(F)F)c2)nn1	-2	·	·	·	-1	·
CCOC(=O)[C@@]12CCCC=C1N(CCc1ccc(Cl)cc1)C(=O)[C@H]2CC(=O)NCc1ccccc1	0	·	·	·	3	·
COc1ccc(/C=C/S(=O)(=O)NCc2ccc(F)cc2)c(CNC(=O)OC(C)(C)C)c1	-1	·	·	·	-4	·
CCC(C)NC(=O)CNc1nnnn1-c1ccccc1 (centres undefined)	-5	·	·	·	-3	·
Cc1csc(=Nc2c(C)n(C)n(-c3ccccc3)c2=O)n1-c1ccccc1	-2	0	-4	-6	-6	·
COC(=O)c1c(-c2ccco2)csc1NC(=O)C1CC=CCC1C(=O)O (centres undefined)	27*	-2	-3	-5	-2	4
COC(=O)[C@H](C(C)C)N1CCc2nnn(Cc3ccc(C)cc3)c2-c2cc(F)ccc2S1(=O)=O	-1	·	·	·	4	·
Cc1cc(C)nc(NC(=S)NC(=O)c2ccccc2F)n1	-2	0	2	-3	7	·
Oc1ccc(CNc2ccccc2C(F)(F)F)c2cccnc12	47*	·	·	·	3	33*
Cc1ccc2[nH]c(=O)c(CN(CCc3ccccc3)C(c3nnnn3Cc3ccco3)C(C)C)cc2c1 (centres undefined)	27*	-13	8	-11	7	12
COCCCn1c(=NC(=O)c2ccccc2)c(C#N)cc2c(=O)n3cccc(C)c3nc21	31*	2	8	-9	8	-5
CC(=O)N1c2ccccc2Sc2ccccc21	1	·	·	·	6	·
CCOC(=O)C1=C(C)N=c2s/c(=C/c3ccc(OCC(=O)O)c(OC)c3)c(=O)n2C1c1ccc(Cl)cc1 (centres undefined)	34*	8	0	-12	11	22*
O=C(OCc1cn(Cc2ccc(F)cc2F)nn1)N1CCCC1	2	·	·	·	-2	·
CCOc1ccc(-n2c(SCC(=O)Nc3ccc(S(=O)(=O)Nc4nccs4)cc3)nnc2-c2ccc(C(C)(C)C)cc2)cc1	4	·	·	·	-7	·
Cc1nnc(Nc2ccccc2)n(N)c1=O	-3	-2	1	11	6	·
COc1cc(N=c2ssnc2Cl)cc(OC)c1OC	97*	-1	6	-6	-6	90*
CN(C(=O)CNC(=O)c1ccccc1OCC(=O)Nc1ccc(Br)cc1)c1ccccc1	1	·	·	·	-4	·
O=C(Cn1sc2ccccc2c1=O)Nc1ccccc1	87*	·	·	·	-4	89*
